Consider 2 compounds from ChEMBL document CHEMBL1629705, “PSI-7851, a pronucleotide of beta-D-2'-deoxy-2'-fluoro-2'-C-methyluridine monophosphate, is a potent and pan-genotype inhibitor of hepatitis C virus replication” (Antimicrob Agents Chemother, 2010).

Data set [1] concerns Hepatitis C virus. The data set is described as follows: Antiviral activity against Hepatitis C virus assessed as log reduction in viral RNA at 1 uM after 3 weeks. Format: functional, Hepacivirus hominis. In outline: (§1)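 ET-lunet replicon cells seeded at 1 × 10^5/well without G418, treated at 0.1, 1 or 2 μM (final DMSO 0.5%). Passaged 1:3–1:4 every 3–4 days for 3 weeks with fresh compound. Then compound withdrawn and cells grown 3 more weeks in 0.25 mg/ml G418. HCV RNA by RT-PCR (ΔΔCt vs rRNA and DMSO controls, log change). Colonies fixed in formaldehyde and stained with crystal violet at 6 weeks.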

The test system of data set [2] is Hepatitis C virus. Kind of data set: Antiviral activity against Hepatitis C virus isolate Con1 harboring Btat protein assessed as viral RNA level by quantitative real-time PCR. Format: functional, organism-based, Hepacivirus hominis.
In data set [3] the test system is Hepatitis C virus. Kind of data set: Antiviral activity against Hepatitis C virus assessed as inhibition of viral rebound at 2 uM after 3 weeks in presence of G418. Format: functional, organism-based. The settings on record: Hepacivirus hominis. The method, boiled down: (§2)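 ET-lunet replicon cells, 1 × 10^5/well, no G418, with compound at 0.1, 1 or 2 μM (final DMSO 0.5%). Passaged 1:3 or 1:4 every 3–4 days for 3 weeks with fresh compound, then 3 more weeks with 0.25 mg/ml G418 and no inhibitor. HCV RNA by RT-PCR normalized to rRNA (ΔΔCt vs DMSO) at each passage. Crystal violet colony staining at 6 weeks.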

The nature of data set [4]: Cytotoxicity against human HuH7 cells assessed as effect on cellular GAPDH RNA level after 8 days by quantitative real-time PCR. Format: cell-based, Huh-7.
For data set [5], the system named is Hepatitis C virus. Kind of data set: Antiviral activity against Hepatitis C virus harboring NS5B polymerase S96T mutant gene infected in human lunet cells by luciferase-based replicon assay. Format: functional, Hepacivirus hominis. The method, boiled down: (§3)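 ET-lunet cells with the ET genotype 1b replicon, wild-type or S96T/N142T (ET replicon with these mutations electroporated into Lunet cells, selected in 0.2 mg/ml G418). 3,000 cells/well, 4 days with serially diluted compound. Firefly luciferase luminescence read-out; EC90 from dose–response.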

Data set [6] deals with Hepatitis C virus. Kind of data set: Antiviral activity against Hepatitis C virus assessed as log reduction in viral RNA at 0.1 uM after 3 weeks. Format: functional, Hepacivirus hominis. In outline: as §1
Data set [7] deals with Hepatitis C virus. Kind of data set: Selectivity ratio of EC90 for Hepatitis C virus harboring NS5B polymerase S282T mutant gene to EC90 for Hepatitis C virus harboring wild-type NS5B polymerase. Format: functional, Hepacivirus hominis. The method, boiled down:
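Clone A genotype 1b (Con1) replicon cells, wild-type or S282T mutant (selected with 2′-C-methyladenosine). 1,500 cells/well, 4 days with serially diluted compound. HCV RNA by real-time RT-PCR; EC90 from dose–response.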

The test system of data set [8] is Hepatitis C virus. The data set is described as follows: Selectivity ratio of EC90 for Hepatitis C virus harboring NS5B polymerase S96T mutant gene to EC90 for HCV harboring wild type NS5B polymerase. Format: functional, Hepacivirus hominis.
Data set [9] has as its system Hepatitis C virus. The data set is described as follows: Antiviral activity against Hepatitis C virus assessed as clearance of HCV from replicon cells at 1 uM. Format: functional, organism-based. To be noted: Hepacivirus hominis. In outline:
as §2

The test system of data set [10] is Human immunodeficiency virus. The data set is described as follows: Antiviral activity against HIV infected in human HeLaP4 cells by beta-galactosidase-based reporter gene assay. Format: functional, organism-based. The settings on record: Human immunodeficiency virus 1, HeLaP4. In outline:
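P4 cells (HeLa expressing CD4/CXCR4 with HIV-1 LTR-driven LacZ), 10,000 cells/well, incubated overnight at 37°C, 5% CO2. Compound added 4 h before infection with HIV NL4-3 (4 ng/well p24-equivalent) plus DEAE-dextran 20 μg/ml. Incubated further 40–42 h. Beta-galactosidase read by luminescence; percent inhibition versus no-drug wells.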

Data set [11] is described as follows: Cytotoxicity against human HepG2 cells assessed as inhibition of mitochondrial DNA synthesis. Format: cell-based. In outline: (§4)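 HepG2 or CEM cells incubated 14 days with compound up to 100 μM, ddC as control. Medium and compound replenished on days 7 and 11. Mitochondrial COXII gene and nuclear rDNA measured by multiplex quantitative RT-PCR.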
The next data set concerns CCRF-CEM. Kind of data set: Mitochondrial toxicity in human CEM cells assessed as effect on mitochondrial cytochrome c oxidase subunit 2 gene level up to 100 uM after 14 days by quantitative real-time PCR assay. Format: cell-based. The settings on record: 336 h. In outline: as §4
For data set [12], the target named is T1, DNA-directed RNA polymerase II subunit RPB1 (Homo sapiens, UniProt P24928). The data set is described as follows: Inhibition of human RNA polymerase at 2 uM.
A further data set deals with HepG2. The data set is described as follows: Mitochondrial toxicity in human HepG2 cells assessed as effect on mitochondrial cytochrome c oxidase subunit 2 gene level up to 100 uM after 14 days by real-time PCR assay. Format: cell-based. The settings on record: hepg2, 336 h. In outline: as §4
A short description of data set [13]: Cytotoxicity against HFF. The settings on record: human, HFF cells. Format: cell-based.
The test system of data set [14] is Hepatitis C virus. Kind of data set: Antiviral activity against Hepatitis C virus assessed as log reduction in viral RNA at 2 uM after 3 weeks. Format: functional, Hepacivirus hominis. The method, boiled down: as §1
The test system of another data set is Influenza A virus. The data set is described as follows: Antiviral activity against Influenza A virus (A/Brisbane/10/2007(H3N2)) infected in HFF by neutral red assay. Format: functional, organism-based.
A short description of data set [15]: Cytotoxicity against human HeLaP4 cells. Format: cell-based.
In data set [16] the test system is Hepatitis C virus. Kind of data set: Antiviral activity against Hepatitis C virus harboring NS5B polymerase S96T/N142T mutant gene infected in human lunet cells by luciferase-based replicon assay. Format: functional, Hepacivirus hominis. In outline:
as §3

Data set [17] has as its system Hepatitis C virus. The data set is described as follows: Antiviral activity against Hepatitis C virus harboring wild-type NS5B infected in human lunet cells by luciferase-based replicon assay. Format: functional, Hepacivirus hominis. In outline: as §3
Another data set has as its target DNA polymerase beta (Homo sapiens, UniProt P06746). Kind of data set: Inhibition of human DNA polymerase beta assessed as incorporation of [alpha-32P]dCTP up to 1mM preincubated for 30 mins by whatman DE81 paper binding assay. The method, boiled down:
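Human DNA polymerase β at 18 μg/ml final, in 50 mM Tris pH 7.5, 50 mM NaCl, 5 mM MgCl2, activated calf thymus DNA and 20 μM each dNTP with [α-32P]dCTP. Triphosphate up to 1 mM. 37°C, stopped at 30 min with EDTA. Products quantified by DE81 paper binding; IC50 by nonlinear fit.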

Data set [18] concerns the target T1, DNA-directed RNA polymerase II subunit RPB1. The data set is described as follows: Inhibition of human RNA polymerase 2. In outline: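 In vitro transcription by HeLa nuclear extract from CMV immediate-early promoter DNA. Mix: 400 μM ATP, CTP and UTP, 16 μM GTP, [α-32P]GTP, 3 mM MgCl2, in 20 mM HEPES pH 7.9 buffer with KCl, EDTA, DTT and glycerol. Inhibitor up to 1 mM. 30°C for 60 min. RNA purified, run on 6% sequencing gel and quantified by phosphorimager.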

The nature of data set [19]: Inhibition of Hepatitis C virus genotype 3a recombinant NS5B polymerase after 3 hrs by phosphor imaging. Details: species or system Hepatitis C virus subtype 3a. In outline:
(§5)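 C-terminal Δ21-truncated NS5B: 1b Con1 and 2a JFH-1 expressed in E. coli; 3a and 4a cloned from patient serum. Mix: 1 μM each NTP, [α-32P]UTP, 20 ng/μl genotype 1b(−) IRES RNA template, 40 ng/μl enzyme, 1 mM MgCl2, 0.75 mM MnCl2, 2 mM DTT, 50 mM HEPES pH 7.5. Run at 27°C: 30 min (1b, 2a) or 3 h (3a, 4a). EDTA quench, products on membrane read by phosphorimager. Duplicates; IC50 calculated.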

Data set [20] in a line: Inhibition of Hepatitis C virus genotype 4a recombinant NS5B polymerase after 3 hrs by phosphor imaging. The arrangement: species or system Hepatitis C virus subtype 4a. In outline: as §5

Each structure is given as a SMILES string. The source made the active and inactive calls. The calls are words filed in the database; no cut-off is given here. Where only a bound is given, the exact number is not on record here.

In the case of `CC(C)OC(=O)[C@H](C)NP(=O)(OC[C@H]1O[C@@H](n2ccc(=O)[nH]c2=O)[C@](C)(F)[C@@H]1O)Oc1ccccc1` (stereo not given in full), the FC in the data set with Hepatitis C virus [1] is on record as 4; in the data set with Hepatitis C virus [6] it was 0.58; in the data set on Hepatitis C virus [14], >5. Also, the figures for the half-maximal effective concentration (EC50) (with Hepatitis C virus [2]; in data set [10]; in the data set on Influenza A virus) were 0.09 µM, > 100 µM and > 100 µM, respectively. Further, the concentration for an effect of 90% (EC90) came to 0.65 µM with Hepatitis C virus [2], 0.39 µM in the data set with Hepatitis C virus [5], 0.39 µM in the data set with Hepatitis C virus [16] and 0.52 µM in the data set on Hepatitis C virus [17]. In addition, in the data set on Hepatitis C virus [3], the inhibition result was “Active”. For the same compound, the CC50 at 192 h in [4] was > 100 µM. The results for the Selectivity ratio in the data set on Hepatitis C virus [7] and in the data set with Hepatitis C virus [8] were 16.4 and 0.66, respectively. Further, the result with Hepatitis C virus [9] was Active. Further, the CC90 in data set [11] is < 3 µM. In addition, the Activity result in the data set on CCRF-CEM and with HepG2 was “Non-toxic” each time. In data set [12], this compound gave a fold change (FC) of 5. Moreover, the CC50 in data set [13] and in [15] was > 100 µM each time.

Turning to `C[C@@]1(F)[C@H](O)[C@@H](COP(=O)(O)OP(=O)(O)OP(=O)(O)O)O[C@H]1n1ccc(=O)[nH]c1=O` [GS-461203], the half-maximal inhibitory concentration (IC50) was > 1000 µM on DNA polymerase beta, > 500 µM in data set [18], 0.7 µM in data set [19] and 2.6 µM in data set [20].
